The values below come from ChEMBL document CHEMBL1177699, “Identification and functional characterization of a stable, centrally active derivative of the neurotensin (8-13) fragment as a potential first-in-class analgesic” (J Med Chem, 2010).

Assay [1] has as its system Rattus norvegicus. The assay is described as follows: Analgesic activity in ip dosed Sprague-Dawley rat assessed as paw withdrawal latency by hot plate assay. The class given is functional. The procedure, abridged: (§1)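 Male Sprague-Dawley rats (240–280 g), 10 mg/kg i.p. (morphine 5 mg/kg, saline controls). Hotplate held at 53.0±0.2°C; latency to hind-paw lift, nibble or shake at serial time points, 30 s cut-off. %MPE from pre- and post-drug latencies; endpoints are maximal %MPE, duration at 100% MPE and area under the response curve. n ≥ 6.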

In assay [2] the test system is Rattus norvegicus. The experiment in a line: Analgesic activity in Sprague-Dawley rat assessed as maximal possible effect paw at 10 mg/kg, ip by hot plate assay. The format is functional. The following applies: route intraperitoneal. The procedure, abridged: as §1
For orientation: Thermal pain tests record how soon the animal reacts.

Numbered stars: 1 amine (or outer) side, 2 acyl side, 3 side chain; on linkers, the order of the positions; unused ones are H or OH. Square brackets hold non-standard residues; d marks the D form. Peptide text beside a SMILES is read from it. * marks the point of attachment. Hexanoyl(6-NMe3+) = C[N+](C)(C)CCCCCC(=O)*; X30 = C[C@@H](CCCCC[N+](C)(C)C)C(=O)*; NMe5Ava = CN(CCCCC(=O)[*:2])[*:1]; X13 = CC/N=C(\NCC)NCCCCC(=O)*; X4 = C[C@@H](CCCCN(C)C)C(=O)*; Tle = CC(C)(C)[C@H](N)C(=O)O; X5 = CCN1CCN(CCCCC(=O)*)C1=N; X11 = C[C@@H](CCCCCN)C(=O)*; X15 = O=C(CCCCNC1=NCCCN1)*; X2 = O=C(CCCCNC1=NCCN1)*; X16 = CN(C)CCCCCCC(=O)*; X29 = CNCCCCCC(=O)*; X6 = CNCCCCCCC(=O)*; Ava = NCCCCC(=O)O

`CNCCCCC(=O)N[C@@H](CCCNC(=N)N)C(=O)N1CCC[C@H]1C(=O)N[C@@H](Cc1ccc(O)cc1)C(=O)N[C@H](C(=O)N[C@@H](CC(C)C)C(=O)O)C(C)(C)C` (NMe5Ava-RPY[Tle]L-OH): in the assay on Rattus norvegicus [1], the “Duration at 100% MPE” value turned out to be 120 min. Besides, in the assay with Rattus norvegicus [2], the MPE is reported as 100%.

In the case of `CC(C)C[C@H](NC(=O)[C@@H](NC(=O)[C@H](Cc1ccc(O)cc1)NC(=O)[C@@H]1CCCN1C(=O)[C@H](CCCNC(=N)N)NC(=O)CCCCCCN(C)C)C(C)(C)C)C(=O)O` (X16-RPY[Tle]L-OH), in the assay on Rattus norvegicus [1], the “Duration at 100% MPE” value is 0 min. Besides, the MPE with Rattus norvegicus [2] stood at 29%.

For `CC(C)C[C@H](NC(=O)[C@@H](NC(=O)[C@H](Cc1ccc(O)cc1)NC(=O)[C@@H]1CCCN1C(=O)[C@H](CCCNC(=N)N)NC(=O)CCCCN)C(C)(C)C)C(=O)O` (H-[Ava]RPY[Tle]L-OH), the “Duration at 100% MPE” value with Rattus norvegicus [1] was found to be 0 min. Also, in the assay on Rattus norvegicus [2], the MPE stood at 51.69%.

As for `CCN1CCN(CCCCC(=O)N[C@@H](CCCNC(=N)N)C(=O)N2CCC[C@H]2C(=O)N[C@@H](Cc2ccc(O)cc2)C(=O)N[C@H](C(=O)N[C@@H](CC(C)C)C(=O)O)C(C)(C)C)C1=N` (X5-RPY[Tle]L-OH), the “Duration at 100% MPE” value with Rattus norvegicus [1] came to 0 min. Besides, in the assay on Rattus norvegicus [2], the MPE was determined as 80.48%.

In the case of `CNCCCCCC(=O)N[C@@H](CCCNC(=N)N)C(=O)N1CCC[C@H]1C(=O)N[C@@H](Cc1ccc(O)cc1)C(=O)N[C@H](C(=O)N[C@@H](CC(C)C)C(=O)O)C(C)(C)C` (X29-RPY[Tle]L-OH), in the assay on Rattus norvegicus [1], the “Duration at 100% MPE” value turned out to be 30 min. For the same compound, the MPE in the assay with Rattus norvegicus [2] was 100%.

For the compound `CC(C)C[C@H](NC(=O)[C@@H](NC(=O)[C@H](Cc1ccc(O)cc1)NC(=O)[C@@H]1CCCN1C(=O)[C@H](CCCNC(=N)N)NC(=O)[C@@H](C)CCCCN(C)C)C(C)(C)C)C(=O)O` (X4-RPY[Tle]L-OH), the “Duration at 100% MPE” value in the assay with Rattus norvegicus [1] is on record as 0 min. Also, in the assay with Rattus norvegicus [2], the MPE is recorded as 84.9%.

For the compound `CNCCCCCCC(=O)N[C@@H](CCCNC(=N)N)C(=O)N1CCC[C@H]1C(=O)N[C@@H](Cc1ccc(O)cc1)C(=O)N[C@H](C(=O)N[C@@H](CC(C)C)C(=O)O)C(C)(C)C` (X6-RPY[Tle]L-OH), the “Duration at 100% MPE” value in the assay with Rattus norvegicus [1] is on record as 0 min. Besides, the MPE with Rattus norvegicus [2] came out at 59.32%.

Turning to `CC(C)C[C@H](NC(=O)[C@@H](NC(=O)[C@H](Cc1ccc(O)cc1)NC(=O)[C@@H]1CCCN1C(=O)[C@H](CCCNC(=N)N)NC(=O)CCCCNC1=NCCN1)C(C)(C)C)C(=O)O` (X2-RPY[Tle]L-OH), the “Duration at 100% MPE” value in the assay with Rattus norvegicus [1] stood at 0 min. The MPE with Rattus norvegicus [2] amounted to 76.4%.

As to `CC(C)C[C@H](NC(=O)[C@@H](NC(=O)[C@H](Cc1ccc(O)cc1)NC(=O)[C@@H]1CCCN1C(=O)[C@H](CCCNC(=N)N)NC(=O)CCCCNC1=NCCCN1)C(C)(C)C)C(=O)O` (X15-RPY[Tle]L-OH), the “Duration at 100% MPE” value in the assay on Rattus norvegicus [1] was determined as 0 min. Besides, the MPE in the assay with Rattus norvegicus [2] was found to be 79.62%.

With `CC/N=C(\NCC)NCCCCC(=O)N[C@@H](CCCNC(=N)N)C(=O)N1CCC[C@H]1C(=O)N[C@@H](Cc1ccc(O)cc1)C(=O)N[C@H](C(=O)N[C@@H](CC(C)C)C(=O)O)C(C)(C)C` (X13-RPY[Tle]L-OH), the “Duration at 100% MPE” value in the assay with Rattus norvegicus [1] amounted to 15 min. In addition, the MPE in the assay with Rattus norvegicus [2] was 95.68%.

Consider `CC(C)C[C@H](NC(=O)[C@@H](NC(=O)[C@H](Cc1ccc(O)cc1)NC(=O)[C@@H]1CCCN1C(=O)[C@H](CCCNC(=N)N)NC(=O)CCCCC[N+](C)(C)C)C(C)(C)C)C(=O)O.[Cl-]` ({Hexanoyl(6-NMe3+)}-RPY[Tle]L-OH), for which the “Duration at 100% MPE” value with Rattus norvegicus [1] was 0 min. Besides, in the assay on Rattus norvegicus [2], the MPE is given as 84%.

On to `CC(C)C[C@H](NC(=O)[C@@H](NC(=O)[C@H](Cc1ccc(O)cc1)NC(=O)[C@@H]1CCCN1C(=O)[C@H](CCCNC(=N)N)NC(=O)[C@@H](C)CCCCC[N+](C)(C)C)C(C)(C)C)C(=O)O.[Cl-]` (X30-RPY[Tle]L-OH), for which the “Duration at 100% MPE” value in the assay on Rattus norvegicus [1] is listed as 0 min. Further, the MPE in the assay with Rattus norvegicus [2] stood at 19.9%.

Regarding `CC(C)C[C@H](NC(=O)[C@@H](NC(=O)[C@H](Cc1ccc(O)cc1)NC(=O)[C@@H]1CCCN1C(=O)[C@H](CCCNC(=N)N)NC(=O)[C@@H](C)CCCCCN)C(C)(C)C)C(=O)O` (X11-RPY[Tle]L-OH), the “Duration at 100% MPE” value with Rattus norvegicus [1] is 45 min. The MPE with Rattus norvegicus [2] was found to be 100%.
